From ChEMBL document CHEMBL1212820, “Novel hinge binder improves activity and pharmacokinetic properties of BRAF inhibitors” (J Med Chem, 2010)

Assays:
[1] = molecular target: T1, Serine/threonine-protein kinase B-raf (Homo sapiens, UniProt P15056, V600E); assay: Inhibition of B-Raf V600E mutant
Method in brief: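 Enzymatic IC50 determined in vitro against purified V600E BRAF.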

[2] = molecular target: T1, Serine/threonine-protein kinase B-raf; assay: Inhibition of BRAF V600E mutant-mediated ERK phosphorylation in human WM266.4 cells; format: cell-based
Method in brief: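 Cellular IC50 for inhibition of phosphoERK formation.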

[3] = Growth inhibition of human WM266.4 cells expressing BRAF V600E mutant after 5 days by SRB assay; format: functional; conditions: WM 266-4, 120 h
Method in brief: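 Antiproliferative SRB assay in WM266.4 (BRAF mutant), WM1361 (NRAS mutant) and D24 (BRAF/NRAS wild-type) melanoma cells, with GI50 derived from the assay.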

T1 sequence (P15056 2-766 V600E limits assumed): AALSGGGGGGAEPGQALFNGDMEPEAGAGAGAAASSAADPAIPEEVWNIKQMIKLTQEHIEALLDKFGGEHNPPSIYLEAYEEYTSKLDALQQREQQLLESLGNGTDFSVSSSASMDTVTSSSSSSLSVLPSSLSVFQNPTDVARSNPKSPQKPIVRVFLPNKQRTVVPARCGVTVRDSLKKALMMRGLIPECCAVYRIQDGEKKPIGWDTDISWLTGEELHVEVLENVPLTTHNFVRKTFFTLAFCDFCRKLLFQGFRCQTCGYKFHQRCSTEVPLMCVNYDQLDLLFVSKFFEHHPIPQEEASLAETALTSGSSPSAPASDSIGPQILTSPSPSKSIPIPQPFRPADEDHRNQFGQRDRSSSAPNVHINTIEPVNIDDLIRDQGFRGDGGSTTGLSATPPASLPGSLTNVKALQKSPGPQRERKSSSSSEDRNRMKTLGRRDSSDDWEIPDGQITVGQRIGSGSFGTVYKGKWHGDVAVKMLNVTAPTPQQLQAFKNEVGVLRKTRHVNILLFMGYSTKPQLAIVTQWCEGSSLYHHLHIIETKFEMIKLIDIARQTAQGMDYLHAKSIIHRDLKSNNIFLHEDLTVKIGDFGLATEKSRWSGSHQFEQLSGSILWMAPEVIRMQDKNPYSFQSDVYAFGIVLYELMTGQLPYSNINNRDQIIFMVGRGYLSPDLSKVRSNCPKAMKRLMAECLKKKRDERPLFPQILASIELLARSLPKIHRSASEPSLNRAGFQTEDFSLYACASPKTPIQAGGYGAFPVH

Row | Structure (SMILES) | IC50 [1] | IC50 [2] | GI50 [3]
1 | O=C(Nc1ccc(Oc2ccnc3ncc(=O)[nH]c23)cc1)Nc1ccc(Cl)c(C(F)(F)F)c1 | 1290 nM | > 100000 nM | 8800 nM
2 | Cc1ccc(-n2nc(C(C)(C)C)cc2NC(=O)Nc2ccc(Oc3ccnc4[nH]nnc34)cc2F)cc1 | 1370 nM | 3100 nM | 1980 nM
3 | CC(C)(C)c1cc(NC(=O)c2cccc(Oc3ccnc4[nH]c(=O)cnc34)c2)n(-c2ccccc2)n1 | 870 nM | 5000 nM | 2000 nM
4 | Nc1nc2nccc(Oc3ccc(NC(=O)Nc4cc(C(F)(F)F)ccc4F)c(F)c3)c2[nH]c1=O | 168 nM | 9900 nM | 6500 nM
5 | O=C(Nc1ccc(Oc2ccnc3ncc(=O)[nH]c23)cc1)Nc1cc(C(F)(F)F)ccc1F | 1290 nM | 4200 nM | 4000 nM
6 | CN(C)Cc1nc2c(Oc3ccc(NC(=O)Nc4cc(C(F)(F)F)ccc4F)c(F)c3)ccnc2[nH]1 | 730 nM | > 10000 nM | 1400 nM
7 | CN(C)c1cnc2c(Oc3ccc(NC(=O)Nc4cc(C(F)(F)F)ccc4F)c(F)c3)ccnc2n1 | 220 nM | 20000 nM | 55000 nM
8 | Cc1nc2nccc(Oc3ccc(NC(=O)Nc4cc(C(C)(C)C)nn4-c4ccccc4)c(F)c3)c2[nH]c1=O | 8500 nM | 390 nM | 430 nM
9 | Cc1ccc(-n2nc(C(C)(C)C)cc2NC(=O)Nc2cccc(Oc3ccnc4ncc(=O)[nH]c34)c2)cc1 | 580 nM | 780 nM | 345 nM
10 | CSc1cc(Oc2ccnc3[nH]c(=O)[nH]c23)ccc1NC(=O)Nc1cc(C(C)(C)C)nn1-c1ccc(C)cc1 | – | – | 16 nM
11 | Cc1ccc(-n2nc(C(C)(C)C)cc2NC(=O)Nc2ccc(Oc3ccnc4[nH]c(=O)[nH]c34)cc2F)cc1 | – | – | 46 nM

Second part, led by results:

Row | IC50 [1] | IC50 [2] | Structure (SMILES) | GI50 [3]
12 | 97 nM | 3800 nM | O=C(Nc1ccc(Oc2ccnc3nc(N4CCOCC4)cnc23)cc1F)Nc1cc(C(F)(F)F)ccc1F | 1120 nM
13 | 76 nM | 69000 nM | O=C(Nc1ccc(Oc2ccnc3ncc(=O)[nH]c23)cc1F)Nc1cc(C(F)(F)F)ccc1F | 1800 nM
14 | 25 nM | 6000 nM | CN(C)c1nc2c(Oc3ccc(NC(=O)Nc4cc(C(F)(F)F)ccc4F)c(F)c3)ccnc2[nH]1 | 116 nM
15 | 69 nM | 24000 nM | O=C(Nc1ccc(Oc2ccnc3[nH]nnc23)cc1F)Nc1cc(C(F)(F)F)ccc1F | 39000 nM
16 | 110 nM | 16000 nM | CN1CCN(c2cnc3c(Oc4ccc(NC(=O)Nc5cc(C(F)(F)F)ccc5F)c(F)c4)ccnc3n2)CC1 | 120 nM
17 | 21 nM | 4000 nM | O=C(Nc1cccc(Oc2ccnc3[nH]c(=O)cnc23)c1)c1cccc(OC(F)(F)F)c1 | 9900 nM
18 | 107 nM | 45000 nM | CNc1cnc2c(Oc3ccc(NC(=O)Nc4cc(C(F)(F)F)ccc4F)c(F)c3)ccnc2n1 | 48000 nM
19 | 4 nM | 187 nM | CSc1cc(Oc2ccnc3[nH]c(=O)cnc23)ccc1NC(=O)Nc1ccc(Cl)c(C(F)(F)F)c1 | 118 nM
20 | 71 nM | 3990 nM | CSc1cc(Oc2ccnc3ncc(=O)[nH]c23)ccc1NC(=O)Nc1ccc(Cl)c(C(F)(F)F)c1 | 4300 nM
21 | 10 nM | 1430 nM | Cc1nc2c(Oc3cccc(NC(=O)c4cccc(C(C)(C)C)c4)c3)ccnc2[nH]c1=O | 890 nM
22 | 5 nM | 49 nM | Nc1nc2c(Oc3ccc(NC(=O)Nc4cc(C(F)(F)F)ccc4F)c4ccccc34)ccnc2[nH]c1=O | 15 nM
23 | 99 nM | 5 nM | Cc1ccc(-n2nc(C(C)(C)C)cc2NC(=O)Nc2ccc(Oc3ccnc4[nH]c(=O)c(C)nc34)c3ccccc23)cc1 | 75 nM
24 | 7 nM | 850 nM | CC(C)(C)c1cccc(C(=O)Nc2cccc(Oc3ccnc4[nH]c(=O)cnc34)c2)c1 | 1700 nM
